Laboratory results as given in ChEMBL document CHEMBL1649552 (2009).
Converted amounts (≈) assume the structure as drawn.

Legend:
Assay type in all cases: functional
[1] = system: Staphylococcus epidermidis; test: Antibacterial activity against methicillin-susceptible Staphylococcus epidermidis assessed as resistant isolates by CLSI M100-S17 method
Enterococcus faecalis = test: Antibacterial activity against Enterococcus faecalis by CLSI M100-S17 method
[2] = system: Staphylococcus epidermidis; test: Antibacterial activity against methicillin-susceptible Staphylococcus epidermidis by CLSI M100-S17 method
Staphylococcus aureus [3] = test: Antibacterial activity against methicillin-resistant Staphylococcus aureus by CLSI M100-S17 method
[4] = system: Staphylococcus epidermidis; test: Antibacterial activity against methicillin-resistant Staphylococcus epidermidis assessed as susceptible isolates by CLSI M100-S17 method
Streptococcus agalactiae [5] = test: Antibacterial activity against Streptococcus agalactiae assessed as intermediate isolates by CLSI M100-S17 method
In short: (§1)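 CLSI broth microdilution on clinical isolates, using frozen in-house-prepared panels of test and comparator agents. MICs were read after 20 to 24 h incubation at 35°C in ambient air. Susceptible/intermediate categories were assigned by CLSI M100-S17 guidelines.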

Streptococcus pyogenes [6] = test: Antibacterial activity against Streptococcus pyogenes assessed as susceptible isolates by CLSI M100-S17 method; in short: as §1
Staphylococcus aureus [7] = test: Antibacterial activity against methicillin-resistant Staphylococcus aureus assessed as intermediate isolates by CLSI M100-S17 method
[8] = system: Staphylococcus epidermidis; test: Antibacterial activity against methicillin-resistant Staphylococcus epidermidis by CLSI M100-S17 method
Streptococcus agalactiae [9] = test: Antibacterial activity against Streptococcus agalactiae assessed as susceptible isolates by CLSI M100-S17 method; in short: as §1
Staphylococcus aureus [10] = test: Antibacterial activity against methicillin-susceptible Staphylococcus aureus assessed as susceptible isolates by CLSI M100-S17 method
[11] = system: Staphylococcus epidermidis; test: Antibacterial activity against methicillin-susceptible Staphylococcus epidermidis assessed as intermediate isolates by CLSI M100-S17 method
Streptococcus agalactiae [12] = test: Antibacterial activity against Streptococcus agalactiae assessed as resistant isolates by CLSI M100-S17 method
In short: (§2)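 Clinical isolates were tested by CLSI broth microdilution in frozen, in-house-prepared 96-well panels of the test agent and comparator agents. MICs were read and classed as susceptible, intermediate or resistant using CLSI M100-S17 breakpoints. The value is the share of isolates in each category.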

Enterococcus faecium = test: Antibacterial activity against Enterococcus faecium by CLSI M100-S17 method
Streptococcus pyogenes [13] = test: Antibacterial activity against Streptococcus pyogenes assessed as intermediate isolates by CLSI M100-S17 method; in short: as §1
[14] = system: Staphylococcus epidermidis; test: Antibacterial activity against methicillin-susceptible Staphylococcus epidermidis assessed as susceptible isolates by CLSI M100-S17 method
Streptococcus pyogenes [15] = test: Antibacterial activity against Streptococcus pyogenes assessed as resistant isolates by CLSI M100-S17 method; in short: as §2
Staphylococcus aureus [16] = test: Antibacterial activity against methicillin-susceptible Staphylococcus aureus assessed as resistant isolates by CLSI M100-S17 method
[17] = system: Staphylococcus epidermidis; test: Antibacterial activity against methicillin-resistant Staphylococcus epidermidis assessed as resistant isolates by CLSI M100-S17 method
Staphylococcus aureus [18] = test: Antibacterial activity against methicillin-resistant Staphylococcus aureus assessed as susceptible isolates by CLSI M100-S17 method
Staphylococcus aureus [19] = test: Antibacterial activity against methicillin-resistant Staphylococcus aureus assessed as resistant isolates by CLSI M100-S17 method
Staphylococcus aureus [20] = test: Antibacterial activity against methicillin-susceptible Staphylococcus aureus by CLSI M100-S17 method
Staphylococcus aureus [21] = test: Antibacterial activity against methicillin-susceptible Staphylococcus aureus assessed as intermediate isolates by CLSI M100-S17 method
Streptococcus agalactiae [22] = test: Antibacterial activity against Streptococcus agalactiae by CLSI M100-S17 method
Escherichia coli [23] = test: Antibacterial activity against Escherichia coli assessed as resistant isolates by CLSI M100-S17 method
Proteus mirabilis [24] = test: Antibacterial activity against Proteus mirabilis assessed as intermediate isolates by CLSI M100-S17 method
Klebsiella pneumoniae [25] = test: Antibacterial activity against Klebsiella pneumoniae assessed as intermediate isolates by CLSI M100-S17 method
Proteus mirabilis [26] = test: Antibacterial activity against Proteus mirabilis by CLSI M100-S17 method
Acinetobacter baumannii [27] = test: Antibacterial activity against Acinetobacter baumannii assessed as intermediate isolates by CLSI M100-S17 method
Enterobacter cloacae [28] = test: Antibacterial activity against Enterobacter cloacae by CLSI M100-S17 method
Pseudomonas aeruginosa [29] = test: Antibacterial activity against Pseudomonas aeruginosa assessed as susceptible isolates by CLSI M100-S17 method
Escherichia coli [30] = test: Antibacterial activity against Escherichia coli assessed as intermediate isolates by CLSI M100-S17 method
Enterobacter cloacae [31] = test: Antibacterial activity against Enterobacter cloacae assessed as resistant isolates by CLSI M100-S17 method
Escherichia coli [32] = test: Antibacterial activity against Escherichia coli by CLSI M100-S17 method
Klebsiella pneumoniae [33] = test: Antibacterial activity against Klebsiella pneumoniae assessed as resistant isolates by CLSI M100-S17 method
Enterobacter cloacae [34] = test: Antibacterial activity against Enterobacter cloacae assessed as susceptible isolates by CLSI M100-S17 method
[35] = system: Stenotrophomonas maltophilia; test: Antibacterial activity against Stenotrophomonas maltophilia by CLSI M100-S17 method
[36] = system: Staphylococcus epidermidis; test: Antibacterial activity against methicillin-resistant Staphylococcus epidermidis assessed as intermediate isolates by CLSI M100-S17 method
Klebsiella oxytoca [37] = test: Antibacterial activity against Klebsiella oxytoca assessed as susceptible isolates by CLSI M100-S17 method
Escherichia coli [38] = test: Antibacterial activity against Escherichia coli assessed as susceptible isolates by CLSI M100-S17 method
Serratia marcescens [39] = test: Antibacterial activity against Serratia marcescens assessed as resistant isolates by CLSI M100-S17 method
Serratia marcescens [40] = test: Antibacterial activity against Serratia marcescens assessed as intermediate isolates by CLSI M100-S17 method
Proteus mirabilis [41] = test: Antibacterial activity against Proteus mirabilis assessed as resistant isolates by CLSI M100-S17 method
Klebsiella oxytoca [42] = test: Antibacterial activity against Klebsiella oxytoca assessed as intermediate isolates by CLSI M100-S17 method
Serratia marcescens [43] = test: Antibacterial activity against Serratia marcescens by CLSI M100-S17 method
Enterobacter cloacae [44] = test: Antibacterial activity against Enterobacter cloacae assessed as intermediate isolates by CLSI M100-S17 method
Acinetobacter baumannii [45] = test: Antibacterial activity against Acinetobacter baumannii assessed as resistant isolates by CLSI M100-S17 method
Acinetobacter baumannii [46] = test: Antibacterial activity against Acinetobacter baumannii assessed as susceptible isolates by CLSI M100-S17 method
Klebsiella pneumoniae [47] = test: Antibacterial activity against Klebsiella pneumoniae assessed as susceptible isolates by CLSI M100-S17 method
Pseudomonas aeruginosa [48] = test: Antibacterial activity against Pseudomonas aeruginosa by CLSI M100-S17 method
Proteus mirabilis [49] = test: Antibacterial activity against Proteus mirabilis assessed as susceptible isolates by CLSI M100-S17 method
Pseudomonas aeruginosa [50] = test: Antibacterial activity against Pseudomonas aeruginosa assessed as resistant isolates by CLSI M100-S17 method
Pseudomonas aeruginosa [51] = test: Antibacterial activity against Pseudomonas aeruginosa assessed as intermediate isolates by CLSI M100-S17 method
Klebsiella oxytoca [52] = test: Antibacterial activity against Klebsiella oxytoca assessed as resistant isolates by CLSI M100-S17 method
Acinetobacter baumannii [53] = test: Antibacterial activity against Acinetobacter baumannii by CLSI M100-S17 method
Streptococcus pneumoniae [54] = test: Antibacterial activity against Streptococcus pneumoniae by CLSI M100-S17 method
Streptococcus pneumoniae [55] = test: Antibacterial activity against Streptococcus pneumoniae assessed as susceptible isolates by CLSI M100-S17 method; in short: as §1
Streptococcus pneumoniae [56] = test: Antibacterial activity against Streptococcus pneumoniae assessed as resistant isolates by CLSI M100-S17 method; in short: as §2
Streptococcus pneumoniae [57] = test: Antibacterial activity against Streptococcus pneumoniae assessed as intermediate isolates by CLSI M100-S17 method; in short: as §1

CCC[C@@H]1C[C@@H](C(=O)N[C@@H]([C@H]2O[C@H](SC)[C@H](O)[C@@H](O)[C@H]2O)[C@H](C)Cl)N(C)C1 [CLINDAMYCIN]
Activity [1]: 38.9% | MIC50 (Enterococcus faecalis): > 8 µg/mL | MIC90 (Enterococcus faecalis): > 8 µg/mL | MIC50 [2]: ≤ 0.12 µg/mL | MIC90 [2]: > 8 µg/mL | MIC50 (Staphylococcus aureus [3]): > 8 µg/mL | MIC90 (Staphylococcus aureus [3]): > 8 µg/mL | Activity [4]: 10% | Activity (Streptococcus agalactiae [5]): 2.3% | Activity (Streptococcus pyogenes [6]): 97.3% | Activity (Staphylococcus aureus [7]): 0.3% | MIC50 [8]: > 8 µg/mL | Activity (Streptococcus agalactiae [9]): 85.2% | Activity (Staphylococcus aureus [10]): 91% | Activity [11]: 0% | Activity (Streptococcus agalactiae [12]): 12.5% | MIC50 (Enterococcus faecium): > 8 µg/mL | MIC90 (Enterococcus faecium): > 8 µg/mL | Activity (Streptococcus pyogenes [13]): 0% | Activity [14]: 61.1% | Activity (Streptococcus pyogenes [15]): 2.7% | Activity (Staphylococcus aureus [16]): 8.6% | Activity [17]: 90% | Activity (Staphylococcus aureus [18]): 37.9% | Activity (Staphylococcus aureus [19]): 61.8% | MIC50 (Staphylococcus aureus [20]): ≤ 0.12 µg/mL | MIC90 (Staphylococcus aureus [20]): ≤ 0.12 µg/mL | Activity (Staphylococcus aureus [21]): 0.4% | MIC50 (Streptococcus agalactiae [22]): ≤ 0.06 µg/mL | MIC90 (Streptococcus agalactiae [22]): > 8 µg/mL

GENTAMICIN
Activity [1]: 31.5% | Activity (Escherichia coli [23]): 10.6% | Activity (Proteus mirabilis [24]): 0.8% | MIC90 [2]: > 32 µg/mL | MIC90 (Staphylococcus aureus [3]): > 32 µg/mL | Activity (Klebsiella pneumoniae [25]): 0.4% | Activity [4]: 30% | MIC50 (Proteus mirabilis [26]): 1 µg/mL | MIC90 (Proteus mirabilis [26]): 2 µg/mL | Activity (Acinetobacter baumannii [27]): 0% | MIC90 (Enterobacter cloacae [28]): 1 µg/mL | Activity (Pseudomonas aeruginosa [29]): 60.1% | Activity (Staphylococcus aureus [7]): 0% | Activity (Escherichia coli [30]): 0.5% | MIC50 [8]: 16 µg/mL | MIC90 [8]: > 32 µg/mL | Activity (Enterobacter cloacae [31]): 3.6% | MIC90 (Escherichia coli [32]): 16 µg/mL | Activity (Klebsiella pneumoniae [33]): 2.9% | Activity (Enterobacter cloacae [34]): 96.4% | Activity (Staphylococcus aureus [10]): 96.7% | MIC50 [35]: 32 µg/mL | MIC90 [35]: > 32 µg/mL | Activity [36]: 15% | Activity (Klebsiella oxytoca [37]): 97% | Activity (Escherichia coli [38]): 88.9% | Activity (Serratia marcescens [39]): 4.7% | Activity [11]: 10.2% | Activity (Serratia marcescens [40]): 3.7% | Activity (Proteus mirabilis [41]): 3.4% | Activity (Klebsiella oxytoca [42]): 2% | Activity [14]: 58.3% | MIC90 (Serratia marcescens [43]): 1 µg/mL | Activity (Enterobacter cloacae [44]): 0% | Activity (Acinetobacter baumannii [45]): 8% | Activity (Acinetobacter baumannii [46]): 92% | Activity (Staphylococcus aureus [16]): 3.2% | Activity (Klebsiella pneumoniae [47]): 96.7% | Activity [17]: 55% | MIC50 (Pseudomonas aeruginosa [48]): 4 µg/mL | MIC90 (Pseudomonas aeruginosa [48]): > 32 µg/mL | Activity (Staphylococcus aureus [18]): 86.8% | Activity (Staphylococcus aureus [19]): 13.2% | MIC90 (Staphylococcus aureus [20]): 1 µg/mL | Activity (Proteus mirabilis [49]): 95.8% | Activity (Pseudomonas aeruginosa [50]): 20.9% | Activity (Pseudomonas aeruginosa [51]): 19% | Activity (Klebsiella oxytoca [52]): 1% | MIC90 (Acinetobacter baumannii [53]): 1 µg/mL | Activity (Staphylococcus aureus [21]): 0.1%

CO/N=C(\C(=O)N[C@@H]1C(=O)N2C(C(=O)O)=C(CSc3nc(=O)c(O)nn3C)CS[C@H]12)c1csc(N)n1 [CEFTRIAXONE]
MIC50 (Streptococcus pneumoniae [54]): ≤ 0.06 µg/mL | MIC90 (Streptococcus pneumoniae [54]): 0.12 µg/mL (≈ 0.216 µM) | Activity (Streptococcus pneumoniae [55]): 99.7% | Activity (Streptococcus pneumoniae [56]): 0.1% | Activity (Streptococcus pneumoniae [57]): 0.2%
